Source: ChEMBL document CHEMBL5356951, “Semisynthetic polymyxins with potent antibacterial activity and reduced kidney cell toxicity” (RSC Med Chem, 2023)
≈ marks a conversion by molar mass, not a printed value.

What was measured:
Acinetobacter baumannii [1] = assay: Antibacterial activity against Acinetobacter baumannii ATCC 19606 assessed as bacterial growth inhibition by broth microdilution assay; type: functional
In short: (§1)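 Broth microdilution MIC. Strains grown overnight on blood agar at 37 °C, colonies suspended in TSB and grown to OD600 0.5. Compounds dissolved in DMSO (6.4 mg mL−1 stock), diluted serially in CAMHB (12.5 μg mL−1 Mg2+, 20 μg mL−1 Ca2+) on polypropylene plates. Final inoculum 10^6 CFU mL−1, 37 °C under gas-permeable membrane. MIC is the lowest concentration with no visible growth, consistent across at least triplicate experiments.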

Klebsiella pneumoniae [2] = assay: Antibacterial activity against Klebsiella pneumoniae ATCC 13883 assessed as bacterial growth inhibition by broth microdilution assay; type: functional
In short: (§2)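 Broth microdilution. Bacteria from glycerol stocks were grown overnight on blood agar at 37 °C, then colonies were suspended in TSB and grown to OD600 0.5. Compounds were dissolved in DMSO at 6.4 mg mL−1 (stock) and serially diluted in CAMHB (Mg2+ 12.5, Ca2+ 20 μg mL−1) in polypropylene plates. Inoculum was 10^6 CFU mL−1 final, incubated at 37 °C. MIC = lowest concentration without visible growth; values consistent across at least triplicate experiments.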

Acinetobacter baumannii [3] = assay: Antibacterial activity against Acinetobacter baumannii 2018-006 assessed as bacterial growth inhibition by broth microdilution assay; type: functional; in short: as §1
Escherichia coli [4] = assay: Antibacterial activity against multidrug-resistant Escherichia coli NCTC 13846 assessed as bacterial growth inhibition by broth microdilution assay; type: functional; in short: as §1
Acinetobacter baumannii [5] = assay: Antibacterial activity against Acinetobacter baumannii ATCC 17978 assessed as bacterial growth inhibition by broth microdilution assay; type: functional; in short: as §1
Pseudomonas aeruginosa [6] = assay: Antibacterial activity against Pseudomonas aeruginosa NRZ 03961 assessed as bacterial growth inhibition by broth microdilution assay; type: functional; in short: as §2
Klebsiella pneumoniae [7] = assay: Antibacterial activity against Klebsiella pneumoniae JS-123 assessed as bacterial growth inhibition by broth microdilution assay; type: functional; in short: as §2
Klebsiella pneumoniae [8] = assay: Antibacterial activity against Klebsiella pneumoniae NCTC 13443 assessed as bacterial growth inhibition by broth microdilution assay; type: functional; in short: as §2
Pseudomonas aeruginosa [9] = assay: Antibacterial activity against Pseudomonas aeruginosa ATCC 27853 assessed as bacterial growth inhibition by broth microdilution assay; type: functional; in short: as §2
[10] = Cytotoxicity against human ciPTEC cells assessed as reduction in cell viability at 250 uM incubated for 24 hrs by PrestoBlue reagent based fluorescence assay; type: toxicity
In short: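 Differentiated ciPTEC-14.4 (conditionally immortalized) cells were washed with HBSS and then exposed to 250 μM compound in serum-free supplemented DMEM/F-12 for 24 h at 37 °C. After an HBSS wash, cells were incubated with 10% PrestoBlue in HBSS at 37 °C in the dark. Fluorescence was read at ex 530/em 590 nm, background-corrected, and expressed relative to medium-only cells; triplicates.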

Escherichia coli [11] = assay: Antibacterial activity against Escherichia coli ATCC 25922 assessed as bacterial growth inhibition by broth microdilution assay; type: functional; in short: as §2
Pseudomonas aeruginosa [12] = assay: Antibacterial activity against Pseudomonas aeruginosa NRZ 08418 assessed as bacterial growth inhibition by broth microdilution assay; type: functional; in short: as §2
Acinetobacter baumannii [13] = assay: Antibacterial activity against multidrug-resistant Acinetobacter baumannii assessed as bacterial growth inhibition by broth microdilution assay; type: functional; in short: as §1
Escherichia coli [14] = assay: Antibacterial activity against Escherichia coli 1313 assessed as bacterial growth inhibition by broth microdilution assay; type: functional; in short: as §2

SMILES	MIC (Acinetobacter baumannii [1])	MIC (Klebsiella pneumoniae [2])	MIC (Acinetobacter baumannii [3])	MIC (Escherichia coli [4])	MIC (Acinetobacter baumannii [5])	MIC (Pseudomonas aeruginosa [6])	MIC (Klebsiella pneumoniae [7])	MIC (Klebsiella pneumoniae [8])	MIC (Pseudomonas aeruginosa [9])	Activity [10]	MIC (Escherichia coli [11])	MIC (Pseudomonas aeruginosa [12])	MIC (Acinetobacter baumannii [13])	MIC (Escherichia coli [14])
CC(C)C[C@@H]1NC(=O)[C@@H](Cc2ccccc2)NC(=O)[C@H](CCN)NC(=O)[C@@H](NC(=O)[C@H](CCN)NC(=O)[C@@H](NC(=O)[C@H](N)CSSCc2cccc(Cl)c2)[C@@H](C)O)CCNC(=O)[C@H]([C@@H](C)O)NC(=O)[C@H](CCN)NC(=O)[C@H](CCN)NC1=O	1 µg/mL (≈ 0.818 µM)	0.5 µg/mL (≈ 0.409 µM)	2 µg/mL (≈ 1.64 µM)	4 µg/mL (≈ 3.27 µM)	1 µg/mL (≈ 0.818 µM)	1 µg/mL (≈ 0.818 µM)	0.25 µg/mL (≈ 0.204 µM)	0.25 µg/mL (≈ 0.204 µM)	4 µg/mL (≈ 3.27 µM)	> 50%	1 µg/mL (≈ 0.818 µM)	2 µg/mL (≈ 1.64 µM)	4 µg/mL (≈ 3.27 µM)	0.125 µg/mL (≈ 0.102 µM)
CC(C)C[C@@H]1NC(=O)[C@@H](Cc2ccccc2)NC(=O)[C@H](CCN)NC(=O)[C@@H](NC(=O)CNC(=O)[C@@H](NC(=O)[C@H](N)CSSCCC2CCCCC2)[C@@H](C)O)CCNC(=O)[C@H]([C@@H](C)O)NC(=O)[C@H](CCN)NC(=O)[C@H](CCN)NC1=O	0.5 µg/mL (≈ 0.429 µM)	1 µg/mL (≈ 0.858 µM)	0.5 µg/mL (≈ 0.429 µM)	8 µg/mL (≈ 6.86 µM)	0.5 µg/mL (≈ 0.429 µM)	4 µg/mL (≈ 3.43 µM)	0.5 µg/mL (≈ 0.429 µM)	1 µg/mL (≈ 0.858 µM)	2 µg/mL (≈ 1.72 µM)	–	2 µg/mL (≈ 1.72 µM)	2 µg/mL (≈ 1.72 µM)	1 µg/mL (≈ 0.858 µM)	0.5 µg/mL (≈ 0.429 µM)
CC(C)C[C@@H]1NC(=O)[C@@H](Cc2ccccc2)NC(=O)[C@H](CCN)NC(=O)[C@@H](NC(=O)[C@@H](CO)NC(=O)[C@@H](NC(=O)[C@H](N)CSSCCC2CCCCC2)[C@@H](C)O)CCNC(=O)[C@H]([C@@H](C)O)NC(=O)[C@H](CCN)NC(=O)[C@H](CCN)NC1=O	0.25 µg/mL (≈ 0.209 µM)	1 µg/mL (≈ 0.836 µM)	0.5 µg/mL (≈ 0.418 µM)	8 µg/mL (≈ 6.69 µM)	1 µg/mL (≈ 0.836 µM)	4 µg/mL (≈ 3.35 µM)	1 µg/mL (≈ 0.836 µM)	1 µg/mL (≈ 0.836 µM)	4 µg/mL (≈ 3.35 µM)	–	2 µg/mL (≈ 1.67 µM)	4 µg/mL (≈ 3.35 µM)	1 µg/mL (≈ 0.836 µM)	1 µg/mL (≈ 0.836 µM)
CC(C)C[C@@H]1NC(=O)[C@@H](Cc2ccccc2)NC(=O)[C@H](CCN)NC(=O)[C@@H](NC(=O)[C@@H](CCN)NC(=O)[C@@H](NC(=O)[C@H](N)CSSCCC2CCCCC2)[C@@H](C)O)CCNC(=O)[C@H]([C@@H](C)O)NC(=O)[C@H](CCN)NC(=O)[C@H](CCN)NC1=O	0.5 µg/mL (≈ 0.414 µM)	1 µg/mL (≈ 0.827 µM)	0.5 µg/mL (≈ 0.414 µM)	4 µg/mL (≈ 3.31 µM)	1 µg/mL (≈ 0.827 µM)	2 µg/mL (≈ 1.65 µM)	1 µg/mL (≈ 0.827 µM)	1 µg/mL (≈ 0.827 µM)	2 µg/mL (≈ 1.65 µM)	–	2 µg/mL (≈ 1.65 µM)	2 µg/mL (≈ 1.65 µM)	1 µg/mL (≈ 0.827 µM)	0.5 µg/mL (≈ 0.414 µM)
CC(C)CCSSC[C@@H](N)C(=O)N[C@H](C(=O)N[C@H](CCN)C(=O)N[C@H]1CCNC(=O)[C@H]([C@@H](C)O)NC(=O)[C@H](CCN)NC(=O)[C@H](CCN)NC(=O)[C@H](CC(C)C)NC(=O)[C@@H](Cc2ccccc2)NC(=O)[C@H](CCN)NC1=O)[C@@H](C)O	0.25 µg/mL (≈ 0.214 µM)	0.5 µg/mL (≈ 0.428 µM)	0.25 µg/mL (≈ 0.214 µM)	8 µg/mL (≈ 6.85 µM)	0.25 µg/mL (≈ 0.214 µM)	2 µg/mL (≈ 1.71 µM)	0.25 µg/mL (≈ 0.214 µM)	0.5 µg/mL (≈ 0.428 µM)	1 µg/mL (≈ 0.856 µM)	–	2 µg/mL (≈ 1.71 µM)	2 µg/mL (≈ 1.71 µM)	0.5 µg/mL (≈ 0.428 µM)	0.25 µg/mL (≈ 0.214 µM)
CC(C)CCSSC[C@@H](N)C(=O)N[C@H](C(=O)N[C@@H](CCN)C(=O)N[C@H]1CCNC(=O)[C@H]([C@@H](C)O)NC(=O)[C@H](CCN)NC(=O)[C@H](CCN)NC(=O)[C@H](CC(C)C)NC(=O)[C@@H](Cc2ccccc2)NC(=O)[C@H](CCN)NC1=O)[C@@H](C)O	0.5 µg/mL (≈ 0.428 µM)	0.5 µg/mL (≈ 0.428 µM)	0.5 µg/mL (≈ 0.428 µM)	8 µg/mL (≈ 6.85 µM)	1 µg/mL (≈ 0.856 µM)	2 µg/mL (≈ 1.71 µM)	0.25 µg/mL (≈ 0.214 µM)	0.5 µg/mL (≈ 0.428 µM)	1 µg/mL (≈ 0.856 µM)	> 50%	1 µg/mL (≈ 0.856 µM)	1 µg/mL (≈ 0.856 µM)	1 µg/mL (≈ 0.856 µM)	≤ 0.125 µg/mL
CC(C)C[C@@H]1NC(=O)[C@@H](Cc2ccccc2)NC(=O)[C@H](CCN)NC(=O)[C@@H](NC(=O)[C@H](CN)NC(=O)[C@@H](NC(=O)[C@H](N)CSSCc2cccc(Cl)c2)[C@@H](C)O)CCNC(=O)[C@H]([C@@H](C)O)NC(=O)[C@H](CCN)NC(=O)[C@H](CCN)NC1=O	0.5 µg/mL (≈ 0.414 µM)	0.5 µg/mL (≈ 0.414 µM)	2 µg/mL (≈ 1.65 µM)	2 µg/mL (≈ 1.65 µM)	≤ 0.25 µg/mL	2 µg/mL (≈ 1.65 µM)	0.5 µg/mL (≈ 0.414 µM)	2 µg/mL (≈ 1.65 µM)	4 µg/mL (≈ 3.31 µM)	–	2 µg/mL (≈ 1.65 µM)	2 µg/mL (≈ 1.65 µM)	8 µg/mL (≈ 6.62 µM)	≤ 0.125 µg/mL
CC(C)C[C@@H]1NC(=O)[C@@H](Cc2ccccc2)NC(=O)[C@H](CCN)NC(=O)[C@@H](NC(=O)[C@H](CCN)NC(=O)[C@@H](NC(=O)[C@H](N)CSSCCC2CCCCC2)[C@@H](C)O)CCNC(=O)[C@H]([C@@H](C)O)NC(=O)[C@H](CCN)NC(=O)[C@H](CCN)NC1=O	0.5 µg/mL (≈ 0.414 µM)	1 µg/mL (≈ 0.827 µM)	0.5 µg/mL (≈ 0.414 µM)	8 µg/mL (≈ 6.62 µM)	1 µg/mL (≈ 0.827 µM)	4 µg/mL (≈ 3.31 µM)	2 µg/mL (≈ 1.65 µM)	2 µg/mL (≈ 1.65 µM)	2 µg/mL (≈ 1.65 µM)	> 50%	1 µg/mL (≈ 0.827 µM)	4 µg/mL (≈ 3.31 µM)	1 µg/mL (≈ 0.827 µM)	2 µg/mL (≈ 1.65 µM)
